The source of these data is ChEMBL document CHEMBL3425425, “6-Substituted sulfocoumarins are selective carbonic anhdydrase IX and XII inhibitors with significant cytotoxicity against colorectal cancer cells” (J Med Chem, 2015).

For one test, the target named is Carbonic anhydrase 1 (Homo sapiens, UniProt P00915). The experiment in a line: Inhibition of human recombinant carbonic anhdydrase-1 expressed in Escherichia coli pre-incubated for 6 hrs by stopped-flow CO2 hydration assay.
In a further test the target is Carbonic anhydrase 9 (Homo sapiens, UniProt Q16790). The experiment in a line: Inhibition of human recombinant carbonic anhdydrase-9 expressed in Escherichia coli pre-incubated for 6 hrs by stopped-flow CO2 hydration assay.
In another test the target is Carbonic anhydrase 2 (Homo sapiens, UniProt P00918). Nature of the test: Inhibition of human recombinant carbonic anhdydrase-2 expressed in Escherichia coli pre-incubated for 6 hrs by stopped-flow CO2 hydration assay.
In test [1] the test system is HT-29. Nature of the test: Cytotoxicity against human HT-29 cells assessed as reduction in cell viability at 30 to 300 uM incubated for 16 to 72 hrs under hypoxic conditions by MTT assay. The test is classed as functional, cell-based. The method in brief:
(§1)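 Cells were kept in high-glucose DMEM with 20% FBS at 37 °C, seeded at 1 × 10^4/well and treated 24 h later at 0–300 μM (0, 30, 100, 300) for 16, 48 or 72 h. Incubation was in a hypoxic chamber (0.1% O2, 5% CO2, residual N2). Viability was measured by MTT (1 mg/mL, 30 min, 37 °C), with DMSO-solubilized formazan read at 550 nm and expressed against untreated control = 100%. Mean ± SEM of three experiments.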

Test [2] concerns HT-29. Nature of the test: Cytotoxicity against human HT-29 cells assessed as reduction in cell viability at 30 to 300 uM incubated for 16 to 72 hrs under normoxic conditions by MTT assay. It is filed as functional, cell-based. The method in brief:
(§2)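 HT-29 cells were grown in high-glucose DMEM with 20% FBS at 37 °C and plated at 1 × 10^4/well. After 24 h they were exposed to 0, 30, 100 or 300 μM for 16, 48 or 72 h in normoxia (20% O2, air, 5% CO2). Washed cells got 1 mg/mL MTT for 30 min at 37 °C, formazan was dissolved in DMSO and A550 read. Untreated set at 100%. Quadruplicates, ≥3 cell batches; mean ± SEM.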
A general note: Formazan colour is commonly taken as a measure of viable cells.

Test [3] concerns HT-29. Nature of the test: Cytotoxicity against human HT-29 cells assessed as reduction in cell viability at 100 uM incubated for 72 hrs under normoxic conditions by MTT assay. It is filed as functional, cell-based. The method in brief: as §2
Test [4] concerns HT-29. Nature of the test: Cytotoxicity against human HT-29 cells assessed as reduction in cell viability at 100 uM incubated for 72 hrs under hypoxic conditions by MTT assay. The test is classed as functional, cell-based. The method in brief: as §1
Test [5] concerns HT-29. Nature of the test: Cytotoxicity against human HT-29 cells assessed as cell viability at 100 uM incubated for 16 hrs under normoxic conditions by MTT assay. The settings on record: HT-29, 16 h, read-out: Activity. The test is classed as functional. The method in brief: as §2
In test [6] the test system is HT-29. The experiment in a line: Cytotoxicity against human HT-29 cells assessed as reduction in cell viability at 30 uM incubated for 16 hrs under normoxic conditions by MTT assay. It is filed as functional, cell-based. The method in brief:
as §2

The test system of test [7] is HT-29. The experiment in a line: Cytotoxicity against human HT-29 cells assessed as cell viability at 100 uM incubated for 72 hrs under hypoxic conditions by MTT assay. It is filed as functional. The settings on record: HT-29, 72 h, read-out: Activity. The method in brief: as §1
In test [8] the test system is HT-29. The experiment in a line: Cytotoxicity against human HT-29 cells assessed as cell viability at 100 uM incubated for 72 hrs under normoxic conditions by MTT assay. The test is classed as functional. The settings on record: HT-29, 72 h, read-out: Activity. The method in brief: as §2
Test [9] concerns HT-29. The experiment in a line: Cytotoxicity against human HT-29 cells assessed as cell viability at 30 uM incubated for 72 hrs under normoxic conditions by MTT assay. It is filed as functional. The settings on record: HT-29, 72 h, read-out: Activity. The method in brief: as §2
The test system of test [10] is HT-29. Nature of the test: Cytotoxicity against human HT-29 cells assessed as reduction in cell viability at 300 uM incubated for 16 to 72 hrs under normoxic conditions by MTT assay. The test is classed as functional, cell-based. The method in brief:
as §2

Test [11] deals with HT-29. The experiment in a line: Cytotoxicity against human HT-29 cells assessed as cell viability at 100 uM incubated for 48 hrs under normoxic conditions by MTT assay. As to conditions: HT-29, 48 h, read-out: Activity. It is filed as functional. The method in brief: as §2

Molecules are shown by their SMILES. The source made the active and inactive calls. The rule behind the calls is not given here.

Chain of Carbonic anhydrase 1 (P00915 whole entry): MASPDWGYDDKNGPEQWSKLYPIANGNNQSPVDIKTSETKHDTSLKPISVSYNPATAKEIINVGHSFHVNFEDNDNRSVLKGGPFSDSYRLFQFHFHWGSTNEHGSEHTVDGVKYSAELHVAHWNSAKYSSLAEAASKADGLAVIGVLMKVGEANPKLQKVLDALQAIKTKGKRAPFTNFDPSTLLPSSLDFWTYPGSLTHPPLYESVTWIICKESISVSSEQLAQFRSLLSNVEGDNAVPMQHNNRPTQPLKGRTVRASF

For `O=C(Nc1ccc2c(c1)C=CS(=O)(=O)O2)c1ccncc1`, the Ki – broadly, the dissociation constant of the complex between target and ligand, obtained from inhibition or displacement – is greater than 10 µM on Carbonic anhydrase 1, 0.0077 µM on Carbonic anhydrase 9 and greater than 10 µM at Carbonic anhydrase 2. In addition, the outcome in the test on HT-29 [1] and in the test with HT-29 [2] was inactive.

As to `O=C(Nc1ccc2c(c1)C=CS(=O)(=O)O2)c1ccccc1Br`, the inhibition constant Ki at Carbonic anhydrase 1 was greater than 10 µM; at Carbonic anhydrase 9, 0.0097 µM; on Carbonic anhydrase 2 it was greater than 10 µM. In addition, the result with HT-29 [3] and with HT-29 [4] was Active.

For the compound `C[N+](C)(C)c1ccc2c(c1)C=CS(=O)(=O)O2`, the Ki was greater than 10 µM at Carbonic anhydrase 1, 0.0096 µM on Carbonic anhydrase 9 and greater than 10 µM on Carbonic anhydrase 2. The outcome in the test with HT-29 [1] and in the test on HT-29 [2] was inactive.

Take `O=C(Nc1ccc2c(c1)C=CS(=O)(=O)O2)c1cccnc1`: the Ki at Carbonic anhydrase 1 was greater than 10 µM; at Carbonic anhydrase 9 it was 0.0105 µM; on Carbonic anhydrase 2 it was greater than 10 µM.

With `CC(C)(C)C(=O)Nc1ccc2c(c1)C=CS(=O)(=O)O2`, the Ki on Carbonic anhydrase 1 was greater than 10 µM; at Carbonic anhydrase 9 it was 0.0056 µM; on Carbonic anhydrase 2 it was greater than 10 µM.

On to `O=C(Nc1ccc2c(c1)C=CS(=O)(=O)O2)c1ccccc1I`, for which the Ki at Carbonic anhydrase 1 is greater than 10 µM; on Carbonic anhydrase 9 it was 0.0091 µM; at Carbonic anhydrase 2, greater than 10 µM.

Turning to `Cc1ccc(C(=O)Nc2ccc3c(c2)C=CS(=O)(=O)O3)cc1`, the inhibition constant (Ki) was greater than 10 µM at Carbonic anhydrase 1, 0.009 µM at Carbonic anhydrase 9 and greater than 10 µM at Carbonic anhydrase 2.

In the case of `N#Cc1ccc2c(c1)C=CS(=O)(=O)O2`, the Ki is greater than 10 µM at Carbonic anhydrase 1, 0.0338 µM on Carbonic anhydrase 9 and greater than 10 µM on Carbonic anhydrase 2.

As to `O=C(Nc1ccc2c(c1)C=CS(=O)(=O)O2)c1cccs1`, the Ki was greater than 10 µM on Carbonic anhydrase 1, 0.0295 µM at Carbonic anhydrase 9 and greater than 10 µM on Carbonic anhydrase 2.

`O=C(Nc1ccc2c(c1)C=CS(=O)(=O)O2)c1ccccc1`: the viability at 100 µM came to 52% in the test on HT-29 [5], 35% with HT-29 [7], 40% with HT-29 [8] and 60% in the test with HT-29 [11]. For the same compound, the inhibition constant (Ki) on Carbonic anhydrase 1 is greater than 10 µM; at Carbonic anhydrase 9, 0.0066 µM; on Carbonic anhydrase 2 it was greater than 10 µM. Moreover, the outcome in the test with HT-29 [6] was Active. In addition, the viability at 30 µM in the test on HT-29 [9] was determined as 43%. Moreover, the result in the test with HT-29 [10] was inactive.

For the compound `O=C(Nc1ccc2c(c1)C=CS(=O)(=O)O2)c1ccco1`, the values for the Ki at Carbonic anhydrase 1, at Carbonic anhydrase 9 and on Carbonic anhydrase 2 were greater than 10 µM, 0.033 µM and greater than 10 µM, respectively.

As for `CC(=O)Nc1ccc2c(c1)C=CS(=O)(=O)O2`, the figures for the Ki at Carbonic anhydrase 1, at Carbonic anhydrase 9 and at Carbonic anhydrase 2 were greater than 10 µM, 0.0172 µM and greater than 10 µM, respectively.

Take `COc1ccc2c(c1)C=CS(=O)(=O)O2`: the Ki is greater than 10 µM at Carbonic anhydrase 1, 0.0421 µM on Carbonic anhydrase 9 and greater than 10 µM at Carbonic anhydrase 2.

`O=C(Cc1ccccc1)Nc1ccc2c(c1)C=CS(=O)(=O)O2`: the values for the Ki on Carbonic anhydrase 1, at Carbonic anhydrase 9 and at Carbonic anhydrase 2 were greater than 10 µM, 0.0813 µM and greater than 10 µM, respectively.
